OX1R antag-1 = blocks the human orexin 1 receptor; O43613; CHO/OX1R cells, Fluo-8 calcium fluorescence, orexin A; inhibition, % at 5 µM; 330,000 compounds, 0.43% hits; AID 434989;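 active = inhibition above its plate's threshold, mean inhibition of all tested compounds on the plate plus 3 SD, cut at about 37% in these data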;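 also: 0% = orexin A challenge wells and 100% = SB-334867-A antagonist wells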
Target sequence (O43613 whole entry, looked up): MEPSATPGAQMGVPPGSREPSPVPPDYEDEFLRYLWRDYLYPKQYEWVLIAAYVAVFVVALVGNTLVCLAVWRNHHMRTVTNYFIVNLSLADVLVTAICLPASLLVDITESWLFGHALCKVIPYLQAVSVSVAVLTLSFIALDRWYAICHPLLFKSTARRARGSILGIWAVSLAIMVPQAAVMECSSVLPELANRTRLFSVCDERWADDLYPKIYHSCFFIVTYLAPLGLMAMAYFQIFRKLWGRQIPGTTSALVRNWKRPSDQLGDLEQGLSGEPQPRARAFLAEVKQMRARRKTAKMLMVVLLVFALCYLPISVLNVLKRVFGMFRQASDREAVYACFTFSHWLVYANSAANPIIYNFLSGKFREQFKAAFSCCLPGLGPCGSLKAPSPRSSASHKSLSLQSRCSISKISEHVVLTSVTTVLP
CHO-K1 Ca antag = nonselective inhibitor or artifact in parental CHO-K1 cells; inhibition, % at 3 µM; ATP-induced calcium, Fluo-8 fluorescence; AID 602250; 360,000 compounds, 0.6% hits;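 active = inhibition above a per-plate cutoff, the plate's mean sample inhibition plus 3 SD, cut at about 24% in these data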;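 also: 0% = DMSO plus EC80 ATP and 100% = DMSO alone without ATP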
OX1R antag-2 = OX1R (human) antagonism; O43613; OX1R-expressing cells, FRET antagonist read-out; inhibition, % at 6.6 µM; 330,000 compounds, 1.8% hits; in the data active = inhibition mostly above about 38%, no sharp cut-off; inactive = mostly below about 40%;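 also: 0% = agonist challenge alone and 100% = reference antagonist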
CHO parental Ca = signal in parental CHO cells, OX1R antagonist counter-screen; parental CHO-K1, ATP-induced calcium, Fluo-8 fluorescence; inhibition, % at 5.6 µM; 330,000 compounds, 0.63% hits; AID 463079;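 active = inhibition above that plate's mean sample inhibition plus 3 SD, cut at about 26% in these data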;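 also: 0% = ATP-challenged DMSO wells and 100% = DMSO wells without ATP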
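material = parental CHO cells | also added = ATP as calcium-mobilizing challenge | dosing = single point at 5.6 µM | detection = intracellular calcium via Fluo-8 no-wash fluorescent dye | read-out = % inhibition | benchmarks = low control ATP plus DMSO, high control DMSO only | repeats = one well per compound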
M1 PAM parental = M1 PAM counterscreen hit in parental CHO-K1 cells. ATP EC20, Fluo-8 calcium fluorescence; 0% at ATP EC20, 100% at ATP max. activation, % at 3 µM. 360,000 compounds, 0.02% hits. AID 602247;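 active = activation above the run cutoff, the mean activation of all test compounds plus 3 SD, cut at about 40% in these data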;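 also: peak over basal fluorescence ratio in a 140 s read after ATP addition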
M1 ag parental = M1 agonist counterscreen hit in parental CHO-K1 cells; activation, % at 3 µM; Fluo-8 calcium fluorescence; scaled to maximal ATP response, vehicle zero; 360,000 compounds, 0.48% hits; in the data active = activation above about 15%;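 also: untransfected CHO-K1 host cells lacking M1 receptor as counterscreen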
Starred values were filed as active, the others as inactive; x = no result shown. Shown are actives, neighbours in structure and some others; about 2.9% of the full set was active somewhere.

SMILES	OX1R antag-1	CHO-K1 Ca antag	OX1R antag-2	CHO parental Ca	M1 PAM parental	M1 ag parental
CCC(C)NC(=O)C1CCC(=O)N1CCc1ccccc1 (centres undefined)	-20	-10	5	-20	11	1
CC(=O)Nc1ccc(CN2C(=O)C(C)(C)ON=C2c2ccc(C(F)(F)F)cc2)cc1	x	37*	x	x	-10	0
Cc1ccc(S(=O)(=O)NC(C)(C)CSc2nnc(Nc3ccccc3)s2)cc1	50*	-4	39	53*	13	4
Oc1cc(Nc2cccnc2)cc2cccnc12	-4	-14	26	-9	9	1
COc1cc(OC)cc(-c2noc(-c3csc([C@@H]4C[C@H](O)[C@@H](CO)O4)n3)n2)c1	x	-2	x	x	1	1
CC(C)=CCC/C(C)=C/CNC(=O)C[C@H]1C[C@H](C(=O)N2CCCCC2)[C@@]2(C)c3[nH]c4ccc(Cl)cc4c3CCN2C1=O	-28	-13	0	-16	17	1
CC1Cc2ccccc2N1C(=O)c1ccc(N2CCCC2)c([N+](=O)[O-])c1 (centres undefined)	-26	16	29	-5	-4	2
CCOC(=O)c1oc2cccc(OC(C)=O)c2c1C	2	-5	47	1	16	1
CCOC(=O)c1ccc(-c2ccc(N3C(c4cccc(OC)c4)=Cc4ccc(F)cc4C3CC(C)=O)cc2)cc1F (centres undefined)	x	-19	x	x	2	1
Cc1cc(C)n2c(Nc3c(C)cccc3C)c(CC(C)C)nc2n1	x	-15	x	x	12	1
Cc1cccc(OCC(=O)Nc2ccc3oc(=O)ccc3c2)c1	8	3	22	10	-10	19*
COC(=O)[C@]12CCCCC=C1N(Cc1ccco1)C(=O)[C@H](CC(=O)NCCc1ccccc1OC)C2	x	-10	x	x	6	2
ClC(Cl)(c1nnnn1-c1ccccc1)c1nnnn1-c1ccccc1	63*	2	21	93*	30	4
COc1ccc(S(=O)(=O)Nc2ccccc2C(=O)Nc2nc(-c3ccc(F)cc3)cs2)cc1OC	39	33*	67*	26	-7	15
CCCN1Cc2cccc(C(=O)Nc3ccc(-c4nc5ccccc5[nH]4)cc3)c2C1=O	-19	14	19	-20	0	1
Cc1cc(N2CCCC2)ccc1/C=C1/C(=O)N(C)C(=S)N1C	16	9	11	13	-9	2
Cc1ccc(-n2c(-c3cccnc3)n[nH]c2=S)c(C)c1	1	26*	11	-12	-6	0
NC(=O)c1oc2ccccc2c1NC(=O)c1ccc([N+](=O)[O-])o1	-15	10	48*	4	-5	2
Cc1noc(C)c1COC(=O)C1CCN(S(=O)(=O)c2c(Cl)cccc2Cl)CC1	-37	-10	20	-27	-1	2
COc1ccc(N=Nc2ccc(O)c3ncccc23)cc1	33	-4	21	51*	5	5
COc1ccc(S(=O)(=O)N2CCOCC2)cc1Br	-10	-8	18	13	18	4
COc1ccc([C@H]2/C=C\CN(S(=O)(=O)c3cccc4cccnc34)[C@@H](C)C(=O)N2Cc2ccc(F)cc2)cc1	17	-7	70*	-10	-4	0
CCOc1ccccc1-c1c2cc(O)c(=O)cc-2oc2cc(O)c(O)cc12	x	3	x	x	11	17*
O=c1cc(/C=C/c2ccccc2)oc2c1ccc1ccccc12	-25	-14	56*	-26	32	1
Cc1ccc(C)c(NC(=O)CN(C)C(=O)c2ccc(S(=O)(=O)N(C)c3ccccc3)cc2)c1	-4	-19	30*	-15	24	6
SMILES	OX1R antag-1	CHO-K1 Ca antag	OX1R antag-2	CHO parental Ca	M1 PAM parental	M1 ag parental
O=C(Cc1cccc2ccccc12)NNC(=O)c1ccc(Br)o1	14	-10	51*	-14	3	1
N#Cc1c(NC(=O)c2ccc(-c3ccccc3[N+](=O)[O-])o2)sc2c1CCCC2	21	28*	70	-3	-6	-1
COc1ccccc1C(CNC(=O)c1cc(C)nc2ccccc12)N(C)C (centres undefined)	-12	6	5	-11	9	0
COc1ccccc1C(=O)NC(=Nc1nc2ccccc2o1)NC(=O)c1ccccc1OC	82*	-14	36*	48*	10	0
COc1cc2c(cc1OC)CN(C1CCCN(Cc3cc(Cl)ccc3O)C1)CC2 (centres undefined)	-18	7	8	-19	0	0
O=C(CCN1C(=O)c2cccc3cccc(c23)C1=O)Nc1ccccc1	-14	-6	17	6	5	1
Cc1[nH]c2ccccc2c1/C=N/Nc1ccc([N+](=O)[O-])cc1	53*	34*	17	57*	0	21*
O=C1c2cccc3c(N4CCCCC4)ccc(c23)C(=O)N1c1ccccc1O	54*	30*	13	52*	-7	36*
O=C(N/N=C/c1ccc2ncccc2c1)c1cc(-c2cccs2)nc2ccccc12	19	-10	62*	-18	6	0
Cc1ccc(CC(NC(=O)c2ccccc2)C(=O)NC(Cc2ccccc2)C(=O)O)cc1 (centres undefined)	-9	-6	18	12	19	1
CC(C)N(Cc1nc(-c2ccccc2)no1)C(=O)CSc1ccccc1	10	-26	39*	-27	16	1
COc1cccc(/C=C2\SC(=S)N(CCC(=O)NNC(=O)c3ccccc3OC)C2=O)c1	-17	-16	14	-9	13	3
O=[N+]([O-])c1cnc2ccccc2c1	-3	-12	71*	-8	22	0
COCC(C)n1c(SCC(=O)Nc2c(C)n(C)n(-c3ccccc3)c2=O)nc2ccccc2c1=O (centres undefined)	-22	-11	3	-9	7	0
Cc1ccc(S(=O)(=O)N(C)C)cc1NC(=O)Nc1c(-c2ccccc2)noc1C	-24	-4	9	-21	18	0
COc1ccc(C(C(=O)NC(C)(C)C)N(Cc2ccco2)C(=O)CCC(=O)Nc2ccccn2)cc1 (centres undefined)	-9	-4	-8	-9	0	1
CCOc1cc2c(cc1/C=C(/C#N)c1ccc(C(=O)O)cc1)OCO2	11	7	21	11	4	18*
COc1ccc(-n2cc(CNC3CCC(O)CC3)c(-c3cccc(F)c3)n2)cc1 (centres undefined)	-4	-3	16	7	6	1
CCC(=O)Nc1ccc(S(=O)(=O)NC[C@H]2O[C@@H](n3cc(C)c(=O)[nH]c3=O)C[C@@H]2O)cc1	x	-18	x	x	16	1
O=C(Nc1cccc(Cl)c1)Nc1nnc(-c2ccncc2)s1	24	33*	62	6	-5	11
CC(=O)Nc1ccc(-c2ccnc3c2CC(C(=O)Nc2cccc(N(C)C)c2)O3)cc1 (centres undefined)	x	-3	x	x	8	4
NC(=O)COC(=O)c1ccc(Cl)c(S(=O)(=O)N2CCCCCC2)c1	-14	-16	16	-2	6	1
Cn1c(=O)oc2cc(S(=O)(=O)N3CCC(C(=O)NCCc4ccccc4)CC3)ccc21	-6	6	8	41*	-23	0
O=C(CN1C(=O)c2ccc(Br)cc2C1=O)NCC1CCCO1 (centres undefined)	-11	-7	31	-8	18	0
